Measurements: ChEMBL document CHEMBL3769367, “Orexin Receptor Antagonists: New Therapeutic Agents for the Treatment of Insomnia” (J Med Chem, 2016)
Blank lines part the entries; values can stand above or below the compound they belong to.

Columns and labels:
Plasma [1] = assay: Drug metabolism in human plasma assessed as 2-(((S)-1-(5-(4-fluorophenyl)-2-methylthiazole-4-carbonyl)piperidin-2-yl)methyl)-3,5-dihydroxy-3,4-dihydroisoquinolin-1(2H)-one formation at 30 mg, po by LSC analysis; type: ADME, organism-based; settings: in vivo
Procedure, shortened: (§1)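 Eight healthy subjects received a single 30 mg oral dose of radiolabeled compound. Plasma extracts were profiled for metabolites, each expressed as a percentage of the radioactive dose.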

[2] = (§2) Apparent half life of the compound in human; type: ADME, organism-based; settings: in vivo, read-out: t1/2(app) (converted)
Plasma [3] = assay: Drug metabolism in human plasma assessed as (S)-2-(2-((1-(5-(4-fluorophenyl)-2-methylthiazole-4-carbonyl)piperidin-2-yl)methylcarbamoyl)-6-hydroxyphenyl)acetic acid formation at 30 mg, po by LSC analysis; type: ADME, organism-based; settings: in vivo; procedure, shortened: as §1
Homo sapiens [4] = assay: Effect on sleep parameter in insomnia patient assessed as sleep efficiency at 10 mg, po administered two consecutive nights 90 mins prior to sleep by polysomnography; type: functional
Homo sapiens [5] = assay: Effect on sleep parameter in insomnia patient assessed as latency to persistent sleep time at 10 mg, po administered two consecutive nights 90 mins prior to sleep by polysomnography; type: functional
Homo sapiens [6] = assay: Effect on sleep parameter in insomnia patient assessed as wake after sleep onset time at 10 mg, po administered two consecutive nights 90 mins prior to sleep by polysomnography; type: functional
Homo sapiens [7] = assay: Effect on sleep parameter in insomnia patient assessed as total sleep time at 10 mg, po administered two consecutive nights 90 mins prior to sleep by polysomnography; type: functional
Homo sapiens [8] = assay: Effect on sleep parameter in insomnia patient assessed as sleep efficiency at 30 mg, po administered two consecutive nights 90 mins prior to sleep by polysomnography; type: functional
Homo sapiens [9] = assay: Effect on sleep parameter in insomnia patient assessed as latency to persistent sleep time at 30 mg, po administered two consecutive nights 90 mins prior to sleep by polysomnography; type: functional
Homo sapiens [10] = assay: Effect on sleep parameter in insomnia patient assessed as wake after sleep onset time at 30 mg, po administered two consecutive nights 90 mins prior to sleep by polysomnography; type: functional
Homo sapiens [11] = assay: Effect on sleep parameter in insomnia patient assessed as total sleep time at 30 mg, po administered two consecutive nights 90 mins prior to sleep by polysomnography; type: functional
Homo sapiens [12] = assay: Effect on sleep parameter in insomnia patient assessed as sleep efficiency at 60 mg, po administered two consecutive nights 90 mins prior to sleep by polysomnography; type: functional
Homo sapiens [13] = assay: Effect on sleep parameter in insomnia patient assessed as latency to persistent sleep time at 60 mg, po administered two consecutive nights 90 mins prior to sleep by polysomnography; type: functional
Homo sapiens [14] = assay: Effect on sleep parameter in insomnia patient assessed as wake after sleep onset time at 60 mg, po administered two consecutive nights 90 mins prior to sleep by polysomnography; type: functional
Homo sapiens [15] = assay: Effect on sleep parameter in insomnia patient assessed as total sleep time at 60 mg, po administered two consecutive nights 90 mins prior to sleep by polysomnography; type: functional
[16] = Half life in human plasma; type: ADME, organism-based
Homo sapiens [17] = species: Homo sapiens; assay: as §2; type: ADME, organism-based; settings: in vivo
[18] = Plasma protein binding in Wistar rat; type: ADME, cell-free; settings: read-out: PPB (converted)
[19] = Elimination half life in human at 1 to 1000 mg administered as single dose; type: ADME, organism-based; settings: in vivo, read-out: beta t1/2 (converted)
Canis familiaris [20] = assay: Effect on sleep parameter in po dosed Beagle dog by EEG analysis; type: functional, Canis lupus familiaris
[21] = Ratio of drug level in CSF to plasma in Wistar rat
[22] = Ratio of drug level in brain to plasma in Wistar rat; type: ADME, cell-free; settings: read-out: BPR
[23] = Half life in iv dosed Wistar rat; type: ADME, organism-based; settings: in vivo
[24] = Oral bioavailability in Wistar rat; type: ADME, organism-based; settings: in vivo
[25] = Oral bioavailability in Beagle dog; type: ADME, organism-based, Canis lupus familiaris; settings: in vivo
Rattus norvegicus [26] = assay: Effect on sleep parameter in po dosed Wistar rat by EEG analysis; type: functional
Rattus norvegicus [27] = assay: Effect on sleep parameter in Wistar rat assessed as NREM sleep duration time at 100 mg/kg, po measured over 12 hrs (reference value: 243 +/- 8 min); type: functional
Rattus norvegicus [28] = assay: Effect on sleep parameter in Wistar rat assessed as REM sleep duration time at 100 mg/kg, po measured over 12 hrs (reference value: 33 +/- 4 min); type: functional
Rattus norvegicus [29] = assay: Effect on sleep parameter in Wistar rat assessed as latency to persistent NREM time at 100 mg/kg, po measured over 12 hrs (reference value: 40 +/- 3 min); type: functional
Rattus norvegicus [30] = assay: Effect on sleep parameter in Wistar rat assessed as latency to persistent REM time at 100 mg/kg, po measured over 12 hrs (reference value: 101 +/- 17 min); type: functional
[31] = Oral bioavailability in human; type: ADME, organism-based; settings: in vivo
[32] = Tmax in human at 1 to 1000 mg administered as single dose; type: ADME, organism-based; settings: in vivo
Homo sapiens [33] = assay: Effect on sleep parameter in insomnia patient assessed as sleep efficiency at 50 mg, po by polysomnography; type: functional
Homo sapiens [34] = assay: Effect on sleep parameter in insomnia patient assessed as latency to persistent sleep time at 50 mg, po by polysomnography; type: functional
Homo sapiens [35] = assay: Effect on sleep parameter in insomnia patient assessed as wake after sleep onset time at 50 mg, po by polysomnography; type: functional
Homo sapiens [36] = assay: Effect on sleep parameter in insomnia patient assessed as total sleep time at 50 mg, po by polysomnography; type: functional
Homo sapiens [37] = assay: Effect on sleep parameter in insomnia patient assessed as sleep efficiency at 100 mg, po by polysomnography; type: functional
Homo sapiens [38] = assay: Effect on sleep parameter in insomnia patient assessed as latency to persistent sleep time at 100 mg, po by polysomnography; type: functional
Homo sapiens [39] = assay: Effect on sleep parameter in insomnia patient assessed as wake after sleep onset time at 100 mg, po by polysomnography; type: functional
Homo sapiens [40] = assay: Effect on sleep parameter in insomnia patient assessed as total sleep time at 100 mg, po by polysomnography; type: functional
Homo sapiens [41] = assay: Effect on sleep parameter in insomnia patient assessed as sleep efficiency at 200 mg, po by polysomnography; type: functional
Homo sapiens [42] = assay: Effect on sleep parameter in insomnia patient assessed as latency to persistent sleep time at 200 mg, po by polysomnography; type: functional
Homo sapiens [43] = assay: Effect on sleep parameter in insomnia patient assessed as wake after sleep onset time at 200 mg, po by polysomnography; type: functional
Homo sapiens [44] = assay: Effect on sleep parameter in insomnia patient assessed as total sleep time at 200 mg, po by polysomnography; type: functional
Homo sapiens [45] = assay: Effect on sleep parameter in insomnia patient assessed as sleep efficiency at 400 mg, po by polysomnography; type: functional
Homo sapiens [46] = assay: Effect on sleep parameter in insomnia patient assessed as latency to persistent sleep time at 400 mg, po by polysomnography; type: functional
Homo sapiens [47] = assay: Effect on sleep parameter in insomnia patient assessed as wake after sleep onset time at 400 mg, po by polysomnography; type: functional
Homo sapiens [48] = assay: Effect on sleep parameter in insomnia patient assessed as total sleep time at 400 mg, po by polysomnography; type: functional
Rattus norvegicus [49] = assay: Effect on sleep parameter in po dosed rat by EEG analysis; type: functional
[50] = target: T1, Orexin/Hypocretin receptor type 1 (Homo sapiens, UniProt O43613); assay: Antagonist activity at human OX1R expressed in CHO cell membranes assessed as inhibition of orexin-A-induced intracellular calcium release after 120 mins; type: functional, cell-based
T1 sequence (O43613 whole entry): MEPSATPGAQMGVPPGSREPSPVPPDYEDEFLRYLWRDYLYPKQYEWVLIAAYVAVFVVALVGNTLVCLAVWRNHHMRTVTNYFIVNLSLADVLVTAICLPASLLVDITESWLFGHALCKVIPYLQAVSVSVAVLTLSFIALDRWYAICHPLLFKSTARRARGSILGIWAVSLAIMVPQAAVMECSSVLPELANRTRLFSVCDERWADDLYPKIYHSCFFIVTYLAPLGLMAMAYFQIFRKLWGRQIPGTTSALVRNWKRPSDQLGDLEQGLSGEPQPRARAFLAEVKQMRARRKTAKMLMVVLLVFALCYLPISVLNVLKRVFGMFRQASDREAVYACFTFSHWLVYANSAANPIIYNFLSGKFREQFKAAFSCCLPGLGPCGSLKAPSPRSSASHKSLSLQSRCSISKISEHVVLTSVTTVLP

[51] = Plasma protein binding in human; type: ADME, cell-free; settings: read-out: PPB (converted)
[52] = target: T1, Orexin/Hypocretin receptor type 1; assay: Binding affinity to OX1R (unknown origin)
[53] = Plasma protein binding in rat; type: ADME, cell-free; settings: read-out: PPB (converted)
[54] = Plasma protein binding in dog; type: ADME, cell-free, Canis lupus familiaris; settings: read-out: PPB (converted)
Rattus norvegicus [55] = species: Rattus norvegicus; assay: Receptor occupancy at OX2R in rat brain assessed as drug level in plasma; type: functional
[56] = Clearance in iv dosed rat; type: ADME, organism-based; settings: in vivo
[57] = Half life in iv dosed rat; type: ADME, organism-based; settings: in vivo
[58] = Clearance in iv dosed dog; type: ADME, organism-based, Canis lupus familiaris; settings: in vivo
[59] = Half life in iv dosed dog; type: ADME, organism-based, Canis lupus familiaris; settings: in vivo
[60] = Oral bioavailability in rat; type: ADME, organism-based; settings: in vivo
[61] = Oral bioavailability in dog; type: ADME, organism-based, Canis lupus familiaris; settings: in vivo
Canis familiaris [62] = assay: Effect on sleep parameter in po dosed dog by EEG analysis; type: functional, Canis lupus familiaris
Orexin receptor type 2 = target: T2, Orexin receptor type 2 (Homo sapiens, UniProt O43614); assay: Antagonist activity at human OX2R expressed in CHO cell membranes assessed as inhibition of orexin-A-induced intracellular calcium release after 120 mins; type: functional, cell-based
T2 sequence (O43614 whole entry): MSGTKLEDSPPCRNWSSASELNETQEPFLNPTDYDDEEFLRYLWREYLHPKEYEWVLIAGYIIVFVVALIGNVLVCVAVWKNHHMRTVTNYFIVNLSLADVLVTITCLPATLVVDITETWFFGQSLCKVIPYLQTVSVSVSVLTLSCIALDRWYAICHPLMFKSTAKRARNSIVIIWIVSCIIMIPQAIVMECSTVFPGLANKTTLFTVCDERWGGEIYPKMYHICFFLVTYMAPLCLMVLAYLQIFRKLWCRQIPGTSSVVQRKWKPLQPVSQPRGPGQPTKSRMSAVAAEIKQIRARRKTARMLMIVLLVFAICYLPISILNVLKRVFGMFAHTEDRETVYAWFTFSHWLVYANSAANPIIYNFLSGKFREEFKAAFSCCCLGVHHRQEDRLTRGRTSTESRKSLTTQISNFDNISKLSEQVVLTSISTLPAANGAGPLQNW

[63] = Ratio of drug level in CSF to plasma in rat; type: ADME, cell-free
[64] = Ratio of drug level in brain to plasma in rat; type: ADME, cell-free; settings: read-out: BPR

Drug metabolism (Plasma [1]): 2 %ID
half-life [2]: 5 h
Drug metabolism (Plasma [3]): 11 %ID
half-life [16]: 4 h
SMILES: Cc1nc(C(=O)N2CCCC[C@H]2CNC(=O)c2cccc3occc23)c(-c2ccc(F)cc2)s1 (stereo in doubt; form 1) [SB-649868]
Activity (Homo sapiens [4]): 4.7%
Time (Homo sapiens [5]): -26.1 min
Time (Homo sapiens [6]): 3.2 min
Time (Homo sapiens [7]): 22.4 min
Activity (Homo sapiens [8]): 10.4%
Time (Homo sapiens [9]): -33 min
Time (Homo sapiens [10]): -18.4 min
Time (Homo sapiens [11]): 49.7 min
Activity (Homo sapiens [12]): 14.6%
Time (Homo sapiens [13]): -43.7 min
Time (Homo sapiens [14]): -29 min
Time (Homo sapiens [15]): 69.8 min

t1/2(app) (Homo sapiens [17]): 39 h
SMILES: Cc1nc(C(=O)N2CCCC[C@H]2CNC(=O)c2cccc3occc23)c(-c2ccc(F)cc2)s1 (stereo in doubt; form 2) [SB-649868]

fraction unbound [18]: 0.01
half-life [19]: 13.1 h
Kp [21]: 0.002
Kp [22]: 0.3
half-life [23]: 8 h
bioavailability [24]: 8%
bioavailability [25]: 18%
bioavailability [31]: 11%
Tmax [32]: 0.7 h
SMILES: CNC(=O)[C@@H](c1ccccc1)N1CCc2cc(OC)c(OC)cc2[C@@H]1CCc1ccc(C(F)(F)F)cc1 [ALMOREXANT]
Activity (Canis familiaris [20]): 100 mg/kg
Activity (Rattus norvegicus [26]): 30 mg/kg
Time (Rattus norvegicus [27]): 286 min
Time (Rattus norvegicus [28]): 50 min
Time (Rattus norvegicus [29]): 30 min
Time (Rattus norvegicus [30]): 91 min
Activity (Homo sapiens [33]): 3.3%
Time (Homo sapiens [34]): -5.7 min
Time (Homo sapiens [35]): -6.7 min
Time (Homo sapiens [36]): 15.8 min
Activity (Homo sapiens [37]): 4.6%
Time (Homo sapiens [38]): -10.4 min
Time (Homo sapiens [39]): -20.1 min
Time (Homo sapiens [40]): 21.4 min
Activity (Homo sapiens [41]): 8.2%
Time (Homo sapiens [42]): -10.4 min
Time (Homo sapiens [43]): -34.3 min
Time (Homo sapiens [44]): 39.3 min
Activity (Homo sapiens [45]): 14.4%
Time (Homo sapiens [46]): -18 min
Time (Homo sapiens [47]): -54 min
Time (Homo sapiens [48]): 69.7 min

IC50 [50]: 11 nM
fraction unbound [51]: 0.025
Ki [52]: 2.2 nM
fraction unbound [53]: 0.05
fraction unbound [54]: 0.06
clearance [56]: 67 mL/min/kg
half-life [57]: 0.5 h
clearance [58]: 5.8 mL/min/kg
half-life [59]: 2.3 h
bioavailability [60]: 25%
bioavailability [61]: 26%
IC50 (Orexin receptor type 2): 11 nM
Kp [63]: 0.04
Kp [64]: 1.1
SMILES: Cc1ccc(-c2ncccn2)c(C(=O)N2C[C@H](COc3ccc(F)cn3)CC[C@H]2C)c1 [FILOREXANT]
Activity (Rattus norvegicus [49]): 3 mg/kg
Occ90 (Rattus norvegicus [55]): 142 nM
Activity (Canis familiaris [62]): 0.25 mg/kg
